Kd, IC50 and EC50 data for 23 molecules are collected here from ChEMBL document CHEMBL5352442, “Structure-based design, synthesis and evaluation of a novel family of PEX5-PEX14 interaction inhibitors against Trypanosoma” (Eur J Med Chem, 2022).

Assay [1] can be described thus: Binding affinity to Ni-NTA-ATTO647-labeled N-terminal His-tagged Trypanosoma brucei PEX14 (19 to 84 residues) expressed in Escherichia coli BL21 assessed as dissociation constant by MST assay. An outline of the steps:
(§1)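 PEX14 N-terminal domain (aa 19–84, N-His), purified by Ni-NTA and then SEC in PBS, labeled with Ni-NTA-ATTO647 at protein:label 2:1 for 1 h at room temperature in the dark. Buffer: 50 mM Tris-HCl pH 7.4, 150 mM NaCl, 10 mM MgCl2, 0.0125% Tween 20. Labeled protein 200 nM with inhibitor serial dilution, 5% DMSO. Triplicates; Kd from MST fit; mean of n = 3.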

Assay [2] deals with Trypanosoma brucei brucei. The assay is described as follows: Trypanocidal activity against bloodstream form of Trypanosoma brucei brucei incubated for 66 hrs by resazurin dye based assay. The assay is classed as functional, organism-based. An outline of the steps: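 T. b. brucei Lister 427 bloodstream form in HMI-11 with 10% FBS, 37 °C, 5% CO2. Ten-point 1:1 serial dilutions in quadruplicate; final 2×10^3 parasites/mL. After 66 h, resazurin was added and plates incubated to 72 h. Fluorescence ex 530/em 585 nm, medium background subtracted, survival normalized to no-compound well. IC50 from sigmoidal nonlinear regression.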
(In general: Resazurin is reduced to fluorescent resorufin, in cell work by metabolically active cells.)

Assay [3] can be described thus: Binding affinity to Ni-NTA-ATTO647-labeled N-terminal His-tagged Trypanosoma cruzi PEX14 (19 to 84 residues) expressed in Escherichia coli BL21 assessed as dissociation constant by MST assay. An outline of the steps:
as §1

Assay [4] can be described thus: Inhibition of biotinylated PEX5 (unknown origin)/N-terminal His-tagged Trypanosoma brucei PEX14 (19 to 84 residues) expressed in Escherichia coli BL21 by AlphaScreen assay. An outline of the steps: (§2)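 Streptavidin donor and Ni-chelate acceptor beads each 5 μg/mL. Inhibitor serial dilutions at constant 5% DMSO.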
Assay [5] is described as follows: Inhibition of biotinylated PEX5 (unknown origin)/N-terminal His-tagged Trypanosoma cruzi PEX14 (19 to 84 residues) expressed in Escherichia coli BL21 by AlphaScreen assay. An outline of the steps: as §2
In general terms: In Alpha technology, singlet oxygen from a donor bead excites a nearby acceptor bead.

For `CCN1C(=O)c2ccccc2Oc2cc(NS(=O)(=O)Cc3ccccc3)ccc21`, the Kd (commonly a measure of binding affinity in units of concentration) in assay [1] is 158 µM; in assay [3] it was 252 µM. For the same molecule, half-maximal inhibition in assay [2] (IC50) was put at 19.4 µM. Moreover, the figures for the EC50 in assay [4] and in assay [5] were 3630 µM and 6830 µM, respectively.

Regarding `CCN1C(=O)c2ccccc2Oc2cc(NC(=O)Cn3nnc4ccccc43)ccc21`, the results for the dissociation constant Kd in assay [1] and in assay [3] were 14 µM and 3 µM, respectively. Moreover, in assay [2], the concentration for half-maximal inhibition (IC50) – broadly, the midpoint of a concentration-inhibition curve – came out at 7.9 µM. The half-maximal effective concentration (EC50) (as a rule, the concentration needed to bring the measured effect to its halfway point) in assay [4] turned out to be 351 µM; in assay [5], 13000 µM.

As to `CCN1C(=O)c2ccccc2Sc2cc(NC(=O)Cc3ccc(F)cc3)ccc21`, the equilibrium dissociation constant (Kd) in assay [1] was 951 µM; in assay [3] it was 56 µM. The molecule further displayed an IC50 in assay [2] of 5.4 µM. For the same molecule, the EC50 in assay [4] is 230 µM; in assay [5], 637 µM.

As for `CCN1C(=O)c2ccccc2Oc2cc(NC(=O)Oc3ccccc3)ccc21`, the Kd in assay [1] worked out at 232 µM; in assay [3], 100000 µM. The same molecule yielded a concentration for half-maximal inhibition (IC50) in assay [2] of 52.8 µM. Also, the EC50 in assay [4] was determined as 250 µM; in assay [5], 3590 µM.

In the case of `CCN1C(=O)c2ccccc2Oc2cc(NC(=O)Cc3cnccn3)ccc21`, in assay [1], the Kd was found to be 840 µM. For the same molecule, in assay [2], the IC50 came out at 47.6 µM. The 50% effective concentration (EC50) amounted to 741 µM in assay [4] and 1930 µM in assay [5].

For `CCN1C(=O)c2ccccc2Oc2cc(NC(=O)Cc3cscn3)ccc21`, the values for the dissociation constant (Kd) in assay [1] and in assay [3] were 61000 µM and 1700 µM, respectively. In assay [2], this molecule returned a 50% inhibitory concentration (IC50) of 57.5 µM.

With `CCN1C(=O)c2ccccc2Oc2cc(NC(=O)[C@@H](N)c3ccccc3)ccc21`, the Kd in assay [1] was found to be 625 µM; in assay [3] it was 10200 µM. Further, in assay [2], the half-maximal inhibitory concentration (IC50) was 13.4 µM. The EC50 came to 253 µM in assay [4] and 421 µM in assay [5].

Regarding `CCN1C(=O)c2ccccc2Oc2cc(NC(=O)[C@@H](NC(=O)OC(C)(C)C)c3ccccc3)ccc21`, the Kd in assay [1] was found to be 380 µM; in assay [3], 2 µM. For the same molecule, 58.5 µM corresponded to half-maximal inhibition in assay [2] (IC50). For the same molecule, the EC50 in assay [4] worked out at 318 µM; in assay [5], 1610 µM.

Take `CCN1C(=O)c2ccccc2Oc2cc(NC(=O)Cc3ccc(F)cc3)ccc21`: the Kd was determined as 131 µM in assay [1] and 124 µM in assay [3]. Also, the IC50 in assay [2] is 8.12 µM. For the same molecule, the concentration giving a half-maximal response (EC50) in assay [4] was 875 µM; in assay [5], 4590 µM.

As to `CC(C)N1C(=O)c2cccnc2[S+]([O-])c2cc(NC(=O)Cc3ccc(F)cc3)ccc21` (stereo unspecified), the half-maximal effective concentration (EC50) in assay [4] turned out to be 1730 µM.

Consider `CCN1C(=O)c2ccccc2Oc2cc(NC(=O)Cc3cccc(Cl)c3)ccc21`, for which the figures for the Kd in assay [1] and in assay [3] were 44 µM and 64 µM, respectively. For the same molecule, half-maximal inhibition in assay [2] (IC50) was put at 7.38 µM. Besides, the values for the EC50 in assay [4] and in assay [5] were 500 µM and 2930 µM, respectively.

`CCN1C(=O)c2ccccc2Oc2cc(NC(=O)Cc3cccc4ccccc34)ccc21`: the figures for the Kd in assay [1] and in assay [3] were 147 µM and 42 µM, respectively. Moreover, the half-inhibitory concentration (IC50) in assay [2] was 6.35 µM. The EC50 amounted to 69 µM in assay [4] and 4520 µM in assay [5].

In the case of `CS(=O)(=O)N1C(=O)c2ccccc2Oc2cc(NC(=O)Cc3ccc(F)cc3)ccc21`, the figures for the dissociation constant Kd in assay [1] and in assay [3] were 2 µM and 3000 µM, respectively. Half-maximal inhibition in assay [2] (IC50) was put at 19.3 µM. Further, the EC50 came out at 422 µM in assay [4] and 10300 µM in assay [5].

In assay [2], `O=C(Cc1ccc(F)cc1)Nc1ccc2c(c1)Oc1ccccc1C(=O)N2` yielded a 50% inhibitory concentration (IC50) of 20.7 µM. Also, the EC50 amounted to 11000 µM in assay [4] and 551 µM in assay [5].

With `CCN1C(=O)c2ccccc2Oc2cc(NC(=O)Cc3ccccc3)ccc21`, the IC50 in assay [2] is 13.3 µM. For the same molecule, the EC50 in assay [4] is 1090 µM; in assay [5], 788 µM.

For the molecule `CCN1C(=O)c2ccccc2Oc2cc(NC(=O)Cc3c[nH]c4ccccc34)ccc21`, the equilibrium dissociation constant (Kd) in assay [1] was determined as 13 µM; in assay [3], 9 µM. Further, the IC50 in assay [2] worked out at 13.7 µM. For the same molecule, the figures for the half-maximal effective concentration (EC50) in assay [4] and in assay [5] were 109 µM and 677 µM, respectively.

Consider `CCN1C(=O)c2ccccc2Oc2cc(NC(=O)Cc3ccc(Cl)cc3)ccc21`, for which the Kd in assay [1] was found to be 385 µM; in assay [3] it was 2800 µM. In assay [2], this molecule gave a 50% inhibitory concentration (IC50) of 5.39 µM. In addition, the values for the EC50 in assay [4] and in assay [5] were 54 µM and 2370 µM, respectively.

Consider `CCN1C(=O)c2ccccc2Oc2cc(NC(=O)Cc3cccnc3)ccc21`, for which the dissociation constant (Kd) stood at 1460 µM in assay [1] and 3450 µM in assay [3]. Moreover, half-maximal inhibition in assay [2] (IC50) required 29.4 µM. In addition, the concentration giving a half-maximal response (EC50) in assay [4] was found to be 843 µM; in assay [5], 1230 µM.

`CCN1C(=O)c2ccccc2Oc2cc(NS(=O)(=O)c3ccccc3)ccc21`: the Kd in assay [1] amounted to 20 µM; in assay [3] it was 12 µM. The concentration for half-maximal inhibition (IC50) in assay [2] amounted to 7.1 µM. Also, the values for the EC50 in assay [4] and in assay [5] were 935 µM and 778 µM, respectively.

For `CC(C)N1C(=O)c2cccnc2Sc2cc(NC(=O)Cc3ccc(F)cc3)ccc21`, the Kd in assay [1] stood at 24 µM; in assay [3], 5 µM. Further, half-maximal inhibition in assay [2] (IC50) was put at 0.86 µM. Further, the EC50 is 1050 µM in assay [4] and 2290 µM in assay [5].

As to `COC(=O)CN1C(=O)c2ccccc2Oc2cc(NC(=O)Cc3ccc(F)cc3)ccc21`, in assay [2], the IC50 was 11.6 µM. In addition, the half-maximal effective concentration (EC50) is 7230 µM in assay [4] and 4590 µM in assay [5].

Take `CCN1C(=O)c2ccccc2Oc2cc(NC(=O)Cc3ccsc3)ccc21`: the Kd amounted to 29 µM in assay [1] and 9 µM in assay [3]. The same molecule showed a 50% inhibitory concentration (IC50) in assay [2] of 8.3 µM. Further, the 50% effective concentration (EC50) in assay [4] is 825 µM; in assay [5], 2360 µM.

As for `COC(=O)N1C(=O)c2ccccc2Oc2cc(NC(=O)Cc3ccc(F)cc3)ccc21`, the Kd in assay [1] worked out at 369 µM; in assay [3] it was 258 µM. Further, the IC50 in assay [2] was determined as 7.7 µM. The molecule also showed a 50% effective concentration (EC50) in assay [4] of 480 µM.
